Measurements from PubChem BioAssay.
Calls of active or inactive are those of the source.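 The calls were made as follows, unless noted: active = fluorescence slope higher than the sample average by over 3 SD (cut at about -0.22 in these data, passing the limit was not always enough); inactive = the rest.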

Legend:
[1] = inhibitors of TNFa-induced NFkB p65 translocation, primary screen, imaging, HUVEC, MLSMR starter and 10KST1 sets (AID 438;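 active = inhibition above 20% together with a positive visual image hit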;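 also: compound added about 3h40 before a 20 min TNFalpha stimulation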;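 as to inhibition: signal is the nuclear over cytoplasmic p65 intensity ratio per well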); details: HUVEC TNFa-induced p65 nuclear translocation; cell count: measured here: nuclei count (cytotoxicity indicator), at 2.08 µM; inhibition: at 2 µM, stronger effect = higher value, 0% TNFa-plus-vehicle, 100% no-TNFa wells
[2] = inhibitors of E-selectin induction by TNFa, primary screen, imaging, HUVEC, immunofluorescence, MLSMR starter and 10KST1 sets (AID 487;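 active = visually confirmed hit in the image check and inhibition above 20%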;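 as to inhibition: signal is fraction of cell area covered by stained E-selectin grains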;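 as to nuclei count: 100% = median nuclei count of all wells on the same plate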); details: HUVEC TNFalpha-induced E-selectin immunofluorescence imaging, at 2 µM; inhibition: stronger effect = higher value; nuclei count: measured here: cell number, toxicity
[3] = DUSP6 inhibitors restoring Erk phosphorylation by chemical complementation, primary imaging in DUSP6-transfected HeLa (AID 609;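 active = compounds giving at least 50% inhibition in the cell-based MKP-3 phosphatase rescue imaging test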;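 as to inhibition: phospho-Erk level distribution per well compared with pooled transfected vehicle control wells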); details: HeLa MKP-3 transfected, phospho-Erk imaging KS statistic, at 10 µM, cells stimulated with TPA for 15 min
[4] = molecular target: Dual specificity protein phosphatase 6 (Homo sapiens) (UniProt Q16828); assay: as above; details: HeLa MKP-3 transfected, phospho-Erk imaging KS statistic; at 10 µM; stronger effect = higher value; cells stimulated with TPA for 15 min
Sequence of Dual specificity protein phosphatase 6 (Homo sapiens) (Q16828 whole entry, looked up): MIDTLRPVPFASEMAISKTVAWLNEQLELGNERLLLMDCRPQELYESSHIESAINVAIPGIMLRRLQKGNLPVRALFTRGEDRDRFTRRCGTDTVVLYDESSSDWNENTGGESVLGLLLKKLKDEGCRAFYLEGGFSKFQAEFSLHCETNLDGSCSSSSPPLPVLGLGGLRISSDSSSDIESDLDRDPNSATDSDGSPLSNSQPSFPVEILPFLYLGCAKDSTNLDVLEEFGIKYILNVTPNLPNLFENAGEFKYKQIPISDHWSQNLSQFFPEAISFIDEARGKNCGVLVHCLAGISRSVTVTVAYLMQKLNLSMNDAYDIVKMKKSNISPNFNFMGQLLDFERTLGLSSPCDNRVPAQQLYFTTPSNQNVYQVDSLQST

[5] = molecular target: Voltage-gated potassium channel subunit beta-2 (Rattus norvegicus) (UniProt P62483); assay: KvBeta enzyme negative modulators, primary screen, biochemical, NADPH fluorescence (AID 622); details: recombinant KvBeta, 4-cyanobenzaldehyde reduction, at 10 µM, stronger effect = higher value;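 also: slope of raw intensity against log time taken from 70 to 1610 s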
Sequence of Voltage-gated potassium channel subunit beta-2 (Rattus norvegicus) (P62483 whole entry, looked up): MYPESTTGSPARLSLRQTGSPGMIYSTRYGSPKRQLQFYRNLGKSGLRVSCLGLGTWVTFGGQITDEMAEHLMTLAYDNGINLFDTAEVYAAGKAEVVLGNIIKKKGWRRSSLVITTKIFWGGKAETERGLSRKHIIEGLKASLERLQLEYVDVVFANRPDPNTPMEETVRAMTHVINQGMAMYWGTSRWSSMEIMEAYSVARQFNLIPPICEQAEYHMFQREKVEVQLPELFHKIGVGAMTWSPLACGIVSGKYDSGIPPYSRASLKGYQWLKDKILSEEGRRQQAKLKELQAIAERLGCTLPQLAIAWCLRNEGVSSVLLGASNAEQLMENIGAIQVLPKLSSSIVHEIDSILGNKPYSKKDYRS

[6] = molecular target: Voltage-gated potassium channel subunit beta-2 (Rattus norvegicus) (UniProt P62483); assay: KvBeta positive modulators, primary screen, biochemical, NADPH fluorescence (AID 623;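 active = NADPH fluorescence slope more negative than the mean of all samples by about 3 SD, 99.7% confidence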;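 also: fluorescence intensity change per second fitted from 20 to 320 s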); details: Recombinant KvBeta, NADPH fluorescence decrease slope, 10 min; at 10 µM; stronger effect = lower value
[7] = molecular target: Alpha-2C adrenergic receptor (Homo sapiens) (UniProt P18825); assay: modulators of alpha2C/GIRK thallium flux, primary screen, cell-based, HEK293 alpha2C/GIRK1/2 (AID 624;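 active = fluorescence slope after compound addition differing from the mean of all screened samples at 99.7% confidence, in either direction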;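 also: slope of fluorescence ratio to pre-addition baseline per second over 15 to 24 s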); details: thallium flux BTC fluorescence, at 10 µM, actives lie on both sides
Sequence of Alpha-2C adrenergic receptor (Homo sapiens) (P18825 whole entry, looked up): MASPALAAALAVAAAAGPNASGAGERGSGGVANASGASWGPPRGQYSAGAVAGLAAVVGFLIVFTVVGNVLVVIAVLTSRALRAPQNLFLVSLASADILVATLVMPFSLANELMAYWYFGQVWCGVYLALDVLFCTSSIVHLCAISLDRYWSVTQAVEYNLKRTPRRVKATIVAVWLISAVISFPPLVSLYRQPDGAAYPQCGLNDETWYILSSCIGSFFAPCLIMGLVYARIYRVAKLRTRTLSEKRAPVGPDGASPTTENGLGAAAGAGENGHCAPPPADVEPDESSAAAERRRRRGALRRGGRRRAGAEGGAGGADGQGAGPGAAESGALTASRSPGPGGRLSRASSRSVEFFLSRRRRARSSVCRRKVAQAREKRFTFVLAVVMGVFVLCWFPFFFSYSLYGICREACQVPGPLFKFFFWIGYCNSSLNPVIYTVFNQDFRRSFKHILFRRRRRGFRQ

[8] = inhibitors of larval lipid processing in zebrafish, primary screen, whole organism, PED6 fluorescence, gall bladder and intestine (AID 686;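 active = a full or partial loss of lipid-probe fluorescence in the fish gall bladder, intestine or both, judged by eye; inactive = no fluorescence loss, or compound toxic to the fish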;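 also: larvae 5 to 7 days old with five fish per well; signal comes from phospholipase A2 cleavage of quenched PED6 carried via bile; overnight exposure to compound and PED6 before scoring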); details: Zebrafish larvae PED6 lipid processing, fluorescence scoring; screened at 20 µM (by protocol)
Outline: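 System: live zebrafish larvae aged 5-7 days, whole organism; measure: graded gall bladder and intestinal fluorescence inhibition per well; incubation: overnight exposure; reagent: ingested quenched lipid PED6 at 100 nM; signal: By-eye fluorescence microscopy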

[9] = inhibitors of Chlamydomonas gravitaxis, primary screen, whole organism, Chlamydomonas reinhardtii, WT vs cilia-less mutant, absorbance, 96-well (AID 463189;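 active = inhibition at or above 50% relative to wild type and mutant plate controls; inactive = inhibition below 50%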;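 also: 0% = wild type cc124 cells in DMSO and 100% = ciliumless bld1 mutant cells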); details: OD600 absorbance, 2 days, at 10 µM, stronger effect = higher value
[10] = measured here: cell density z-score
[11] = measured here: nuclear c-Myc green intensity z-score
[12] = measured here: nuclear pErk red intensity z-score, stronger effect = higher value

Row | SMILES | cell count [1] | inhibition [1] | inhibition [2] | nuclei count [2] [%] | z-score [3, 10] | z-score [3, 11] | z-score [3, 12] | inhibition [4] | fluorescence slope [5] | NADPH fluorescence slope [6] | slope [7] | outcome [8] | inhibition [9]
1 | COc1ccccc1N1CCN(CCCCOc2ccc(F)cc2)CC1 | 461 | -6.8% (inactive) | -62.1% (inactive) | 116 | 1.12 | -0.735 | -0.613 | 26.6% (inactive) | -0.52 (inactive) | -3.7e-05 (inactive) | 0.00493 (inactive) | inactive | 9.82% (inactive)
2 | O=C(Nc1ccc2c(c1)OCCO2)c1ccc(Br)o1 | 587 | 3.2% (inactive) | 6.1% (inactive) | 143 | 0.114 | -1.76 | -1.37 | -1.75% (inactive) | -0.295 (inactive) | -8.8e-06 (inactive) | 0.00481 (inactive) | inactive | 12.8% (inactive)
3 | CCCCNC(=O)c1c(N)n(/N=C/c2cccnc2)c2nc3ccccc3nc12 | 474 | 4.9% (inactive) | -130% (inactive) | 139 | 1.68 | -0.352 | 0.256 | 24.5% (inactive) | -0.456 (inactive) | 5.4e-07 (inactive) | 0.0052 (inactive) | inactive | 29% (inactive)
4 | CCCCc1ccc(NC(=O)CSC2=C(C#N)C(c3ccco3)C3=C(CCCC3=O)N2)cc1 (stereo unspecified) | 384 | -8% (inactive) | -114% (inactive) | 151 | 0.415 | 1.7 | -0.943 | 7.42% (inactive) | -0.44 (inactive) | -9.7e-05 (inactive) | 0.00706 (inactive) | inactive | -5.66% (inactive)
5 | O=C(CNC1=NCCC1)c1ccc2c(c1)OCCO2 | 488 | -10.2% (inactive) | -73% (inactive) | 161 | -0.692 | -1.12 | -0.547 | 28.6% (inactive) | -0.485 (inactive) | -0.000113 (inactive) | 0.006 (inactive) | inactive | -8.59% (inactive)
6 | CNC(=O)c1cc2ccccc2o1 | 323 | -23.3% (inactive) | -72.9% (inactive) | 132 | -1.3 | -0.443 | -1.56 | -5.26% (inactive) | -0.428 (inactive) | -4.2e-05 (inactive) | 0.00621 (inactive) | inactive | 32% (inactive)
7 | CCSc1nc(N)c2c3c(sc2n1)CCC3 | 602 | -14.1% (inactive) | -20.6% (inactive) | 146 | 0.476 | 0.818 | 0.254 | 7.7% (inactive) | -0.408 (inactive) | -4.9e-05 (inactive) | 0.00637 (inactive) | inactive | -5.03% (inactive)
8 | CN1CCC2(CC1)C1CN(C)CC=C1C(C#N)=C(N)C2(C#N)C#N (stereo unspecified) | 542 | -8.9% (inactive) | -165% (inactive) | 198 | -1.09 | 0.771 | 1.17 | 2.46% (inactive) | -0.349 (inactive) | -8.7e-06 (inactive) | 0.0029 (inactive) | inactive | 11.5% (inactive)
9 | NS(=O)(=O)c1ccc(-c2ccc(C=NC3CCS(=O)(=O)C3)o2)cc1 (stereo unspecified) | 576 | 0.1% (inactive) | -53.9% (inactive) | 94 | -1.97 | 0.0247 | 1.53 | -4.7% (inactive) | -0.59 (inactive) | -5.6e-05 (inactive) | 0.00467 (inactive) | inactive | -10.3% (inactive)
10 | COc1ccc(OC)c2c1CCC2=O | 434 | -0.5% (inactive) | 3.9% (inactive) | 102 | -0.357 | -1.08 | -0.0279 | -1.12% (inactive) | -0.0756 (inactive) | 8.5e-06 (inactive) | 0.00599 (inactive) | inactive | 9.78% (inactive)
11 | CN1C2C=C3C(C#N)=C(N)C(C#N)(C#N)[C@@H](c4cccs4)C3C1CC2 (stereo partly specified) | 494 | -6.5% (inactive) | -7.4% (inactive) | 116 | 0.352 | -1.56 | 0.939 | 22.7% (inactive) | -0.419 (inactive) | 2.6e-06 (inactive) | 0.00481 (inactive) | inactive | -3.84% (inactive)
12 | COc1ccc(OC(=O)c2cc3ccccc3o2)cc1 | 610 | -1.1% (inactive) | 77.3% (active) | 142 | -0.358 | -0.13 | -0.531 | -9.66% (inactive) | -0.377 (inactive) | -3.8e-05 (inactive) | 0.0058 (inactive) | inactive | -0.854% (inactive)
